How the values were obtained:
[1] = molecular target: T1, Sodium- and chloride-dependent GABA transporter 1 (Mus musculus, UniProt P31648); assay: Inhibition of mouse GAT1 expressed in HEK293 cell line assessed as inhibition of [3H]GABA uptake measured after 35 mins by liquid scintillation method; assay type: cell-based
Summary of the method: (§1)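 Otherwise, the remaining uptake at 100 µM is reported as a percentage. Values without SEM come from a single triplicate experiment.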

GABA transporter 4 = molecular target: T2, GABA transporter 4 (Mus musculus, UniProt P31650); assay: Inhibition of mouse GAT4 expressed in HEK293 cell line assessed as inhibition of [3H]GABA uptake measured after 35 mins by liquid scintillation method; assay type: cell-based; summary of the method: as §1
T2 sequence (P31650 whole entry): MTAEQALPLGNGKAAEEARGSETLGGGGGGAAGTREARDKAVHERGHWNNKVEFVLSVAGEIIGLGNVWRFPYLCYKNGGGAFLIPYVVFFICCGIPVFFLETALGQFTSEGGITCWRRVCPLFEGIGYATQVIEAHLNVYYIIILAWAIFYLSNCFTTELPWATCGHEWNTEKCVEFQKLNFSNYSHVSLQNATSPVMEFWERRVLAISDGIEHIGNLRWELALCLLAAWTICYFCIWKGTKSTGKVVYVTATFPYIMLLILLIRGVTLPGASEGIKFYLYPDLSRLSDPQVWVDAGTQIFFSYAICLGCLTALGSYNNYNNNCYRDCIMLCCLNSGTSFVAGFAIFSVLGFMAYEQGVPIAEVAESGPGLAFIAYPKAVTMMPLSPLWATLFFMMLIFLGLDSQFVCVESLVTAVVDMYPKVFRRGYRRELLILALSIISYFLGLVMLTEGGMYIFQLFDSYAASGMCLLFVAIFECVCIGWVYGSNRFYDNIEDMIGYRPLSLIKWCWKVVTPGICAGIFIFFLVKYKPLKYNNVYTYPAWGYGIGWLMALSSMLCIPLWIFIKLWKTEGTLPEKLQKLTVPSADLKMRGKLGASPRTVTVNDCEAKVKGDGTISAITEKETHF

[2] = Lipophilicity, logP of the compound by UPLC-MS method; assay type: physicochemical; settings: octanol/water
Summary of the method: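 LogP measured by UPLC on a BEH C18 column (2.1 × 100 mm, 1.7 µm, with C18 pre-column) coupled to an ESI tandem quadrupole MS. The method was calibrated with reference compounds of established logP values.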

[3] = molecular target: Sodium- and chloride-dependent GABA transporter 1 (Mus musculus) (UniProt P31648); assay: Displacement of [3H]NO711 from mouse GAT1 expressed in HEK293 cells at 100 uM measured after 40 mins of incubation by LC-ESI-MS-MS method; assay type: cell-based; settings: in the assay text read “NO711” for “[3H]NO711”
Summary of the method: (§2)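 Competitive MS Binding Assay for mGAT1 using NO-711 as a nonlabeled marker, quantified by LC–ESI–MS–MS. Compounds were screened at 100 µM. […] Otherwise, the percentage of remaining binding at 100 µM is given.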

[4] = molecular target: T1, Sodium- and chloride-dependent GABA transporter 1; assay: Displacement of [3H]NO711 from mouse GAT1 expressed in HEK293 cells measured after 40 mins of incubation by LC-ESI-MS-MS method; assay type: cell-based; settings: in the assay text read “unlabelled NO711” for “[3H]NO711”; summary of the method: as §2
GABA transporter 3 = molecular target: T3, GABA transporter 3 (Mus musculus, UniProt P31649); assay: Inhibition of mouse GTA 3 receptor
T3 sequence (P31649 whole entry): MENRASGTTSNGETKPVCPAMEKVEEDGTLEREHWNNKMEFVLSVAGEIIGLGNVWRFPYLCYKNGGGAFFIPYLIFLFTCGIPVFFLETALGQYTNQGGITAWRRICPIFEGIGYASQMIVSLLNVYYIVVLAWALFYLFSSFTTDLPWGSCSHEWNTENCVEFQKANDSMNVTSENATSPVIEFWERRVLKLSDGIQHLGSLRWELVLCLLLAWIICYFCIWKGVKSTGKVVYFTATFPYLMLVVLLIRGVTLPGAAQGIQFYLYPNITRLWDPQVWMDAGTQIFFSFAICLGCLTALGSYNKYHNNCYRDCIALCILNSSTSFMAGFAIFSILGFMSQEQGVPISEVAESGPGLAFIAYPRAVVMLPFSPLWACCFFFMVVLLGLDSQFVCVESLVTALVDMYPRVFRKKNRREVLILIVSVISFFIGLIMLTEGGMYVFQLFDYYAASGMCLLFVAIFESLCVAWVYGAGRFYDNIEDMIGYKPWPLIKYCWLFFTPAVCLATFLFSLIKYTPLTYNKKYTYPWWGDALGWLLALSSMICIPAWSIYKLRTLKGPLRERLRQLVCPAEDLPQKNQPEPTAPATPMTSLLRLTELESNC

| SMILES | IC50 [1] [µM] | IC50 (GABA transporter 4) [µM] | logP ([2]; read-out: logP) | residual activity [3] [%] | other results |
| --- | --- | --- | --- | --- | --- |
| Cc1ccc(CNC(=O)C(CC(C)O)N(C)CCC=C(c2sccc2C)c2sccc2C)cc1 (racemic) [listing 1 of 2 here] | 12.3 | 5.5 | – | – | – |
| Cc1ccc(CNC(=O)C(CC(C)O)N(C)CCC=C(c2sccc2C)c2sccc2C)cc1 (stereo in doubt) [listing 1 of 2 here] | 25.1 | 7.08 | 6.15 | – | – |
| Cc1ccsc1C(=CCCN(C)C(CC(C)O)C(=O)NCc1ccccc1Cl)c1sccc1C (racemic; form 2) | – | – | – | – | logP [2]: 5.67; pIC50 (GABA transporter 4; hek293): 5.02 |
| Cc1ccsc1C(=CCCN(C)C(CC(C)O)C(=O)NCc1ccc(F)cc1)c1sccc1C (racemic; form 2) [listing 1 of 2 here] | 85.1 | 29.5 | – | – | – |
| Cc1ccsc1C(=CCCN(C)C(CCO)C(=O)NCc1ccccc1)c1sccc1C (stereo not drawn) | 15.8 | 10.2 | 5.71 | 60 | – |
| Cc1ccsc1C(=CCCN(C)C(CC(C)O)C(=O)NCc1ccc(Cl)cc1)c1sccc1C (mixture of isomers) [listing 1 of 2 here] | 57.5 | 13.2 | – | – | logP [2]: 6.77 |
| Cc1ccsc1C(=CCCN(C)C(CC(C)O)C(=O)NCc1ccc(Cl)cc1)c1sccc1C (mixture of isomers) [listing 2 of 2 here] | – | – | – | 91 | – |
| Cc1ccsc1C(=CCCN(C)C(CCO)C(=O)NCc1ccc(F)cc1)c1sccc1C (stereo not drawn) | 15.5 | 11 | 5.87 | 70 | – |
| Cc1ccsc1C(=CCCN(C)C(CC(C)O)C(=O)NCc1ccc(F)cc1)c1sccc1C (racemic; form 1) [listing 1 of 2 here] | 66.1 | 17.8 | 5.51 | – | – |
| Cc1ccsc1C(=CCCN(C)C(CCN)C(=O)NCc1ccccc1)c1sccc1C (stereo not drawn) | 11.5 | 6.61 | 5.5 | – | Ki [4]: 24.5 µM |
| Cc1ccsc1C(=CCCN(C)C(CC(C)O)C(=O)NCc1ccccc1Cl)c1sccc1C (racemic; form 1) | – | 9.55 | 5.95 | – | – |
| Cc1ccsc1C(=CCCN(C)C(CC(C)O)C(=O)NCc1ccccc1)c1sccc1C (racemic; form 2) [listing 1 of 2 here] | – | – | – | 59 | – |
| Cc1ccsc1C(=CCCN(C)C1CCc2onc(O)c2C1)c1sccc1C (stereo not drawn) | 7.08 | > 302 | – | – | – |
| Cc1ccsc1C(=CCCN(C)C(CCN)C(=O)NCc1ccc(Cl)cc1)c1sccc1C (stereo not drawn) | 9.33 | 8.13 | 5.85 | – | Ki [4]: 20 µM |
| Cc1ccsc1C(=CCCN(C)C(CCO)C(=O)NC(C)c1ccccc1)c1sccc1C (stereo not drawn) | 30.2 | 13.8 | 6.1 | 68 | – |
| CC(=O)NCCC(C(=O)NCc1ccccc1Cl)N(C)CCC=C(c1sccc1C)c1sccc1C (stereo not drawn) | 8.71 | 6.17 | 6.46 | 68 | – |
| Cc1ccsc1C(=CCCN(C)C(CO)C(=O)NCc1ccccc1)c1sccc1C (stereo not drawn) | 35.5 | 20.9 | 6.26 | 46 | – |
| Cc1ccsc1C(=CCCN(C)C(CC(C)O)C(=O)NCc1ccccc1)c1sccc1C (racemic; form 2) [listing 2 of 2 here] | 23.4 | 18.6 | – | – | logP [2]: 6.22 |
| Cc1ccsc1C(=CCCN(C)C(CC(C)O)C(=O)NCc1ccc(Cl)cc1)c1sccc1C (stereo in doubt) | – | 28.8 | 5.99 | – | – |

| SMILES | IC50 [1] [µM] | IC50 (GABA transporter 4) [µM] | logP ([2]; read-out: logP) | residual activity [3] [%] | other results |
| --- | --- | --- | --- | --- | --- |
| Cc1ccsc1C(=CCCN(C)[C@H](CCO)C(=O)NCc1ccccc1Cl)c1sccc1C | 13.8 | – | – | – | Ki [4]: 25.7 µM |
| CN(CCC=C(c1ccccc1)c1ccccc1)C(CCN)C(=O)NCc1ccccc1Cl (stereo not drawn) | – | – | – | – | IC50 (GABA transporter 3): 10 µM |
| Cc1ccsc1C(=CCCN(C)C(CC(C)O)C(=O)NCc1ccccc1)c1sccc1C (racemic; form 1) [listing 1 of 2 here] | 13.2 | 3.89 | 5.64 | – | – |
| O=C(O)C1=CCCN(CCO/N=C/c2ccccc2-c2ccc(Cl)cc2Cl)C1 | – | 85.1 | – | – | – |
| Cc1ccsc1C(=CCCN(C)C(CCN)C(=O)NCc1ccccc1Cl)c1sccc1C (stereo not drawn) | 7.59 | 5.62 | 6.11 | – | Ki [4]: 11.7 µM |
| Cc1ccsc1C(=CCCN(C)C(CCN)C(=O)NCc1ccc(F)cc1)c1sccc1C (stereo not drawn) | 11.7 | 7.59 | 6.45 | – | Ki [4]: 21.9 µM |
| NCC(O)C(=O)O (stereo not drawn) | 2510 | 5.01 | – | – | – |
| Cc1ccsc1C(=CCCN(C)C(CO)C(=O)NCc1ccc(C(F)(F)F)cc1)c1sccc1C (stereo not drawn) | 13.5 | 17 | – | 92 | – |
| Cc1ccc(CNC(=O)C(CCN)N(C)CCC=C(c2sccc2C)c2sccc2C)cc1 (stereo not drawn) | 11.5 | 6.92 | 6.61 | – | Ki [4]: 18.2 µM |
| Cc1ccc(CNC(=O)C(CC(C)O)N(C)CCC=C(c2sccc2C)c2sccc2C)cc1 (racemic) [listing 2 of 2 here] | – | – | – | 79 | – |
| Cc1ccsc1C(=CCCN(C)[C@@H](CO)C(=O)NCc1ccc(Cl)cc1)c1sccc1C | – | – | – | – | Ki [4]: 87.1 µM |
| Cc1ccsc1C(=CCCN(C)[C@H](CO)C(=O)NCc1ccc(Cl)cc1)c1sccc1C | 20.4 | – | – | – | Ki [4]: 18.6 µM |
| Cc1ccsc1C(=CCCN(C)C(CCO)C(=O)NCc1ccc(F)cc1F)c1sccc1C (stereo not drawn) | 12.3 | 8.71 | 6.37 | 71 | – |
| Cc1ccsc1C(=CCCN(C)C(CC(C)O)C(=O)NCc1ccc(F)cc1)c1sccc1C (racemic; form 1) [listing 2 of 2 here] | – | – | – | 78 | – |
| Cc1ccc(CNC(=O)C(CCO)N(C)CCC=C(c2sccc2C)c2sccc2C)cc1 (stereo not drawn) | 12.9 | 7.08 | 6.2 | 58 | – |
| Cc1ccc(CNC(=O)C(CC(C)O)N(C)CCC=C(c2sccc2C)c2sccc2C)cc1 (stereo in doubt) [listing 2 of 2 here] | – | – | – | 72 | – |
| Cc1ccsc1C(=CCCN(C)C(CC(C)O)C(=O)NCc1ccccc1)c1sccc1C (racemic; form 1) [listing 2 of 2 here] | – | – | – | 82 | – |
| Cc1ccsc1C(=CCCN(C)C(CCO)C(=O)NCc1ccc(Cl)cc1)c1sccc1C (stereo not drawn) | 9.33 | 7.41 | 6.38 | 81 | – |
| Cc1ccsc1C(=CCCN(C)C(CC(C)O)C(=O)NCc1ccc(F)cc1)c1sccc1C (racemic; form 2) [listing 2 of 2 here] | – | – | – | 70 | – |

From ChEMBL document CHEMBL4765247, “Novel mouse GABA uptake inhibitors with enhanced inhibitory activity toward mGAT3/4 and their effect on pain threshold in mice” (Eur J Med Chem, 2020)
